System: Fibroblast
Experiment: Multiplex assay against human fibroblast
Type: toxicity, cell-based
Method in brief: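 Four dyes were applied at seeding to live cells: Hoechst33342, BioTracker Green Microtubule Cytoskeleton Dye, MitoTracker Red and Annexin V Alexa Fluor 680. Imaging after compound addition used a CQ1 microscope at 37°C and 5% CO2. CellPathfinder machine-learning gating then sorted cells into Hoechst high-intensity objects or normal cells, normal cells into healthy, pyknosed or fragmented nuclei, and pyknosed cells into mitotic or apoptotic, with tubulin, mitochondrial-mass and membrane-permeability phenotypes given as per cents of healthy-nucleus cells.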

[1] = 12 h, 1 µM, compound concentration 1 uM, replicate 1
[2] = 12 h, 1 µM, compound concentration 1 uM, replicate 2
[3] = 12 h, 10 µM, compound concentration 10 uM, replicate 1
[4] = 12 h, 10 µM, compound concentration 10 uM, replicate 2
[5] = 24 h, 1 µM, compound concentration 1 uM, replicate 1
[6] = 24 h, 1 µM, compound concentration 1 uM, replicate 2
[7] = 24 h, 10 µM, compound concentration 10 uM, replicate 1

## Cl.Cl.Nc1ncnc2c1c(-c1cccc(OCc3ccccc3)c1)cn2[C@H]1C[C@@H](CN2CCC2)C1
[1]
  Population Apoptotic (%): 70%
  Population Fragmented Nuclei (%): 31%
  Population Healthy Nuclei (%): 48%
  Population Hoechst High Intensity Objects (%): 22%
  Population Membrane Permeable-Phenotype (%): 21%
  Population Mitochondria Different-Phenotype (%): 9%
  Population Mitotic Cells (%): 29%
  Population Normal (%): 77%
  Population Pyknosed Nuclei (%): 20%
  Population Tubulin-Different-Phenotype (%): 53%
  Total Cell Count: 109
[2]
  Population Apoptotic (%): 29%
  Population Fragmented Nuclei (%): 11%
  Population Healthy Nuclei (%): 67%
  Population Hoechst High Intensity Objects (%): 6%
  Population Membrane Permeable-Phenotype (%): 3%
  Population Mitochondria Different-Phenotype (%): 71%
  Population Mitotic Cells (%): 70%
  Population Normal (%): 93%
  Population Tubulin-Different-Phenotype (%): 52%
  Total Cell Count: 55
[3]
  Population Apoptotic (%): 60%
  Population Fragmented Nuclei (%): 24%
  Population Healthy Nuclei (%): 39%
  Population Hoechst High Intensity Objects (%): 38%
  Population Membrane Permeable-Phenotype (%): 9%
  Population Mitochondria Different-Phenotype (%): 50%
  Population Mitotic Cells (%): 40%
  Population Normal (%): 61%
  Population Pyknosed Nuclei (%): 36%
  Population Tubulin-Different-Phenotype (%): 77%
  Total Cell Count: 222
[4]
  Population Apoptotic (%): 85%
  Population Fragmented Nuclei (%): 22%
  Population Healthy Nuclei (%): 47%
  Population Hoechst High Intensity Objects (%): 8%
  Population Membrane Permeable-Phenotype (%): 77%
  Population Mitochondria Different-Phenotype (%): 97%
  Population Mitotic Cells (%): 14%
  Population Normal (%): 91%
  Population Pyknosed Nuclei (%): 29%
  Population Tubulin-Different-Phenotype (%): 97%
  Total Cell Count: 90
[5]
  Population Apoptotic (%): 53%
  Population Fragmented Nuclei (%): 29%
  Population Healthy Nuclei (%): 57%
  Population Hoechst High Intensity Objects (%): 26%
  Population Membrane Permeable-Phenotype (%): 18%
  Population Mitochondria Different-Phenotype (%): 3%
  Population Mitotic Cells (%): 46%
  Population Normal (%): 73%
  Population Pyknosed Nuclei (%): 12%
  Population Tubulin-Different-Phenotype (%): 53%
  Total Cell Count: 141
[6]
  Population Apoptotic (%): 28%
  Population Fragmented Nuclei (%): 13%
  Population Healthy Nuclei (%): 64%
  Population Hoechst High Intensity Objects (%): 6%
  Population Membrane Permeable-Phenotype (%): 4%
  Population Mitochondria Different-Phenotype (%): 68%
  Population Mitotic Cells (%): 71%
  Population Normal (%): 93%
  Population Pyknosed Nuclei (%): 21%
  Population Tubulin-Different-Phenotype (%): 39%
  Total Cell Count: 50
[7]
  Population Apoptotic (%): 84%
  Population Fragmented Nuclei (%): 18%
  Population Healthy Nuclei (%): 40%
  Population Hoechst High Intensity Objects (%): 48%
  Population Membrane Permeable-Phenotype (%): 5%
  Population Mitochondria Different-Phenotype (%): 59%
  Population Mitotic Cells (%): 15%

Reference: ChEMBL document CHEMBL4689842, “EUbOPEN Chemogenomics Library wave 1” (2021)
